Results on two molecules are retold here after publication PMC4050360 (Results in Pharma Sciences, 2014).

In brackets after ≈: the same amount, converted by molar mass.

For series [1] the following is noted: ref 41 (Scifinder); cited from earlier work.
The nature of series [2]: In vivo pharmacokinetic study, intravenous emulsion. Also on record: species or system female Sprague Dawley rats. The conditions noted are these: rat. In outline:
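Female Sprague Dawley rats (248–276 g; n = 6/group) received a tail-vein dose molar equivalent to 5 mg aripiprazole/kg. Vehicle: submicron emulsion (20% w/w MCT oil, 1.2% lecithin, 2% glycerol, water; 1 mg aripiprazole-equivalent/mL). K-EDTA blood was sampled at 5, 15, 30 min and 1–24 h. Acidified-acetonitrile plasma extracts with d8 internal standard were analysed by positive-ESI MRM. Two-compartment fit; trapezoidal AUC extrapolated to infinity; mean ± SEM.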

The conditions of series [3]: cited from earlier work.
The mark [4] stands for this setting: female, Sprague Dawley, plasma, iv, 5 mg/kg.

For `O=C1CCc2ccccc2N1` [3,4-dihydro-2(1H)-quinolinone], the “Estimated pKa” value in series [1] was 14.6.

With `O=C1CCc2ccc(OCCCCN3CCN(c4cccc(Cl)c4Cl)CC3)cc2N1` [aripiprazole], the clearance in series [2] (female, Sprague Dawley, plasma, iv, 5 mg aripiprazole/kg (molar equivalent)) was 22.8 mL/min/kg. In series [2] (setting [4]), this molecule had a Vd of 8.16 ± 0.75 L/kg and a half-life of around 4.2 h. The “AUC0?8” value in series [2] (i.v., molar equivalent to 5 mg aripiprazole/kg, n = 6, mean ± SEM) came to 8176 ± 2647 nmol?h/L. In addition, the solubility in water in series [3] was 9 µM (≈ 4.04 µg/mL).

By clearance is commonly meant the volume of plasma or blood freed of the substance per unit of time. One may read the Vd as the apparent volume that relates the amount in the body to the concentration in plasma or blood. High values mean extensive tissue distribution, low ones confinement near the circulation. Usually half-life stands for the time in which the quantity being followed falls by half.
